According to publication PMC10755797 (The Journal of Biological Chemistry, 2023):
Several values for one entry are separate records, joined by “and”; a condition that tells them apart may be missing. Identical values can stand only once. Entries after “also recorded” stand apart in the source; their conditions may differ.

How the values were obtained:
[1] = In vivo metabolite identification by LC-MS in plasma, colon and feces; conditions: mice, 10 mg/kg MMT3-72 orally, 6 h
[2] = biological target: JAK1 (Homo sapiens, UniProt P23458); assay: Kinase-Glo Max kinase assay, purified enzyme; type: biochemical
JAK1, sequence (P23458 whole entry): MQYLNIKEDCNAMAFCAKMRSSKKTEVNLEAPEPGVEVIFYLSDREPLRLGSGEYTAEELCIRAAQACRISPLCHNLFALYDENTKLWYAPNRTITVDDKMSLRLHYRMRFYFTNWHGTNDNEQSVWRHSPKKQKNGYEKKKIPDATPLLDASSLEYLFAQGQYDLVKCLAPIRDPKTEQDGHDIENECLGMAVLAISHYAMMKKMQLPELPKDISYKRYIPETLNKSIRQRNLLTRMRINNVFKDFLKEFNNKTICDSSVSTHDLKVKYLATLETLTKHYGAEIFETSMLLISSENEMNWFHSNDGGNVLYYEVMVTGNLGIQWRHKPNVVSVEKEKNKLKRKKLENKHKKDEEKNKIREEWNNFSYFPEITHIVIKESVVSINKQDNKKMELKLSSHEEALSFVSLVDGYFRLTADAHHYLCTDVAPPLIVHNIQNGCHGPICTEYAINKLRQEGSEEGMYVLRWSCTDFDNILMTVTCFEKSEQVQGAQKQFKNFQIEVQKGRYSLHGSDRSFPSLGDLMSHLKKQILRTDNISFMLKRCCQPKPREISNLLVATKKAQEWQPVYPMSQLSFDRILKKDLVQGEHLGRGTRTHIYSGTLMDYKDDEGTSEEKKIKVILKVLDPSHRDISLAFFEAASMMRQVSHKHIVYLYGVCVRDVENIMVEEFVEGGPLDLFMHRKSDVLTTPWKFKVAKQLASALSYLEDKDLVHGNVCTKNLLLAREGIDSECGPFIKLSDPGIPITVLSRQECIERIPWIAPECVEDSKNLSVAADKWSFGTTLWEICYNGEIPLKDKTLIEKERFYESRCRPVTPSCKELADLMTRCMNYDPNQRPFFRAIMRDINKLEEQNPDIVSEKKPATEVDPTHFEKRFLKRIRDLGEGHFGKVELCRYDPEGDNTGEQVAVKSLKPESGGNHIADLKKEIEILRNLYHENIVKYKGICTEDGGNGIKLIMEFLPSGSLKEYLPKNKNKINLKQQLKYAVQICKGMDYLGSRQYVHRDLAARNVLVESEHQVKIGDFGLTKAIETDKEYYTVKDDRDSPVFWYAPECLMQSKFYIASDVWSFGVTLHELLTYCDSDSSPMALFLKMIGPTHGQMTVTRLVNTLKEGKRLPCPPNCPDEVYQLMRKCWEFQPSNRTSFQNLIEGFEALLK

[3] = biological target: JAK2 (Homo sapiens, UniProt O60674); assay: Kinase-Glo Max kinase assay, purified enzyme; type: biochemical
JAK2, sequence (O60674 whole entry): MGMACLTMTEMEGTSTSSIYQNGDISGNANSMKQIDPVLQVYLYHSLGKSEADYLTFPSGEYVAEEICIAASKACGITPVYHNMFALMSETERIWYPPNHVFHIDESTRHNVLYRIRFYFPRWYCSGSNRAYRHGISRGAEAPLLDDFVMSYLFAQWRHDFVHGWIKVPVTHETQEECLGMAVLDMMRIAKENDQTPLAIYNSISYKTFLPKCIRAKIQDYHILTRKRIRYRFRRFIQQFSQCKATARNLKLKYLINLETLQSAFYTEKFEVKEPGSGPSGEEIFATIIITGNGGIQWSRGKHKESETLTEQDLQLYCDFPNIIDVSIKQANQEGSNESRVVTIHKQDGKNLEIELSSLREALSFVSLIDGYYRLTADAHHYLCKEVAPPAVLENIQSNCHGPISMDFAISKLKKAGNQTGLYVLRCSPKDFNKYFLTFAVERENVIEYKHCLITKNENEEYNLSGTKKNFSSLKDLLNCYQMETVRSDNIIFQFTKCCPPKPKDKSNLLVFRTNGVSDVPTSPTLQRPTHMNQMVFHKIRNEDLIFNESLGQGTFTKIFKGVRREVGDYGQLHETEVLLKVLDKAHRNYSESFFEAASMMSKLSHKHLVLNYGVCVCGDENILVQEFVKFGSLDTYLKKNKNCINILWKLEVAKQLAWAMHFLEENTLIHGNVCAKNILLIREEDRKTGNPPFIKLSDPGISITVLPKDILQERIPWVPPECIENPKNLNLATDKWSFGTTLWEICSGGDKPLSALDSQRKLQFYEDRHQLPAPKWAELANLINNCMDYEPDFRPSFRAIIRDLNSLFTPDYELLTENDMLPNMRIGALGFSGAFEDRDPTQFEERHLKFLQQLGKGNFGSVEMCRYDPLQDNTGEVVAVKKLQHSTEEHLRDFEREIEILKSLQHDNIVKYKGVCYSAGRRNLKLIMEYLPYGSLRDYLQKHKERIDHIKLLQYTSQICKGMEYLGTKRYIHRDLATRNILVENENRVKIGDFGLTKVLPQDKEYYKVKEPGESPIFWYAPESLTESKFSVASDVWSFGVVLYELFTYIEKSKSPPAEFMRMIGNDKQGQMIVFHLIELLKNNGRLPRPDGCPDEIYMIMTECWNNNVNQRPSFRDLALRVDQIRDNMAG

[4] = biological target: T1, JAK3 (Homo sapiens, UniProt P52333); assay: Kinase-Glo Max kinase assay, purified enzyme; type: biochemical
T1 sequence (P52333 1-1124): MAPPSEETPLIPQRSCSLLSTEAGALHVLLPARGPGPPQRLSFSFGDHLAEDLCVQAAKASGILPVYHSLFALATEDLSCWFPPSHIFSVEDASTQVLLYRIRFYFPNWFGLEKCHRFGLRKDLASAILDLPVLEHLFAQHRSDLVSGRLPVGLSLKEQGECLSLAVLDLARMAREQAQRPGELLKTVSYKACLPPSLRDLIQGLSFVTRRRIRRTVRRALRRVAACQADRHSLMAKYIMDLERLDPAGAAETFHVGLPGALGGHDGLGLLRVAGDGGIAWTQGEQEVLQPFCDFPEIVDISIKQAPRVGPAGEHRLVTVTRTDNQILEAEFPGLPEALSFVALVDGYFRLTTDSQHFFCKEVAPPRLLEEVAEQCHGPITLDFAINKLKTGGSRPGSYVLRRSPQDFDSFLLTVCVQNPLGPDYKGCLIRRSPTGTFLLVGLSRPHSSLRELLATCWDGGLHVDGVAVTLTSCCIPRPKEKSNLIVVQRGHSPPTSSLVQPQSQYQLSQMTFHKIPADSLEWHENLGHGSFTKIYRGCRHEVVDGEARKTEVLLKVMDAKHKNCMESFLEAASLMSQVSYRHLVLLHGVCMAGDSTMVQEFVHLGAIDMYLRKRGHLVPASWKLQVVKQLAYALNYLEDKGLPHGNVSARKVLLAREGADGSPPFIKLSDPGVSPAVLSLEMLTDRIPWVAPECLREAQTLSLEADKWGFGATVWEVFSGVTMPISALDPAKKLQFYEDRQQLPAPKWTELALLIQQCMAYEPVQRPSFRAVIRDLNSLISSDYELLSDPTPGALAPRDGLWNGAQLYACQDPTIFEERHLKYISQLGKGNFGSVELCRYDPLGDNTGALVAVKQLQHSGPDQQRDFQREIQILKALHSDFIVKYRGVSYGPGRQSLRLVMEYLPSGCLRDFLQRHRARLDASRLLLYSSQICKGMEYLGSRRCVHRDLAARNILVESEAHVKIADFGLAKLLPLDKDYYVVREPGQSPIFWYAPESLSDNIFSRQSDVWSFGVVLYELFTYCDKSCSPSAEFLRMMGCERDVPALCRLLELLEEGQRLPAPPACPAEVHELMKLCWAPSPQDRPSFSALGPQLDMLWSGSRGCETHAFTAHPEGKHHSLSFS

[5] = biological target: TYK2 (Homo sapiens, UniProt P29597); assay: Kinase-Glo Max kinase assay, purified enzyme; type: biochemical
TYK2, sequence (P29597 whole entry): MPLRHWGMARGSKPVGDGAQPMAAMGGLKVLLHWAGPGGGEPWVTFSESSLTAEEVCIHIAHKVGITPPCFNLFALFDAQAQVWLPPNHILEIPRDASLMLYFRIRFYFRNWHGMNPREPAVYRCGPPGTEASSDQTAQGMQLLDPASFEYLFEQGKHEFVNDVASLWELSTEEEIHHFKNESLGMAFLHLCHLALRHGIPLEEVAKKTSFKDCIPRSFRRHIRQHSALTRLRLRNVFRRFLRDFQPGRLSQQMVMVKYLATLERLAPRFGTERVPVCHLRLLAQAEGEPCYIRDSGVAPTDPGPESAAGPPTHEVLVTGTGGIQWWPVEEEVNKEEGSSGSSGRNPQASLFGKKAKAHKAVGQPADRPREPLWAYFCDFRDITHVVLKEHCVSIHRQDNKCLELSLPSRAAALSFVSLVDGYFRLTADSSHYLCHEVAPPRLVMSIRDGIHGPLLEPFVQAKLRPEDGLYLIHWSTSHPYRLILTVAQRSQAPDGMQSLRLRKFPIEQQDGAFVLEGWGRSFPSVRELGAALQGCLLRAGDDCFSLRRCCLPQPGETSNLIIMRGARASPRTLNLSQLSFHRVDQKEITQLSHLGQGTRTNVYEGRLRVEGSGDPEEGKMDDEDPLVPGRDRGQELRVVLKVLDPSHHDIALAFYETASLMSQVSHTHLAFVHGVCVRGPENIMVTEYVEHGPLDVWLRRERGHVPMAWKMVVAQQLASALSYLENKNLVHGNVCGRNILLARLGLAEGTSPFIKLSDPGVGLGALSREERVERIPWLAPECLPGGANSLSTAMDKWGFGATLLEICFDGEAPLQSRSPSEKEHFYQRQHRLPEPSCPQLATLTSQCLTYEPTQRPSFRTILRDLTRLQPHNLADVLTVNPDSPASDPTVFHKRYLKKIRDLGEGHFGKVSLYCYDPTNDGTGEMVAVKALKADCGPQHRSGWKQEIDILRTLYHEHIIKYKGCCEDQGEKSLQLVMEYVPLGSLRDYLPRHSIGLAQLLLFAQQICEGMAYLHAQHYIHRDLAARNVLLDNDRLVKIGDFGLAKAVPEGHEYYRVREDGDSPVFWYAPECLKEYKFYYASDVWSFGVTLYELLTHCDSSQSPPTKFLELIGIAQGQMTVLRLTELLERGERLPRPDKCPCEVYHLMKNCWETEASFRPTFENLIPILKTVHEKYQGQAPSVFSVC

[6] = In vitro conversion of MMT3-72 to MMT3-72-M2 by colon contents; type: in vitro ADME, mice
Procedure, shortened: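 Fresh colon contents from female C57BL/6 mice (6–8 weeks) were suspended at 10% (w/v) in PBS as an azoreductase source, or boiled to deactivate. Test compound at 0.1 mM final was shaken at 1000 rpm, 37 °C. Aliquots at 0, 1, 2, 4, 6, 24 and 48 h were diluted 10-fold and extracted with acetonitrile. Parent and released metabolite were quantified by LC-MS/MS.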

[7] = Pharmacokinetic study in mice; type: in vivo
Procedure, shortened: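 Female C57BL/6 mice (6–8 weeks) were dosed orally at 10 mg/kg in the pH-adjusted beta-cyclodextrin/hyaluronic acid/PBS vehicle. Sacrifice at 0.5, 2, 4, 12 and 24 h; cardiac blood for plasma; intestinal tissue homogenized in PBS to 10%; intestinal contents homogenized in PBS. Parent and metabolite were measured by LC-MS/MS (C18, 0.1% formic acid water/acetonitrile gradient, 0.4 ml/min). Detection limit 2 ng/ml or 2 ng/g. n = 3, mean ± SD.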

[8] = tested on: DSS-induced colitis; assay: DSS-induced colitis in mice: DAI score, colon length; type: in vivo; conditions: for improvement of DAI score or disease severity: 1 mg/kg orally every other day; for mice that developed moderate colitis / mice that developed severe colitis: n = 10
Procedure, shortened: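 Female C57BL/6 mice (6–8 weeks), randomized; 3% DSS in distilled water for 5 days, with water-only controls. Test compound or reference JAK inhibitor was given by oral gavage every other day in a pH-adjusted vehicle (80% v/v beta-cyclodextrin:water 1:4, 15% hyaluronic acid, 5% PBS); vehicle-only group. Stool consistency and occult blood were scored daily as DAI 0–3. Colon length was measured at sacrifice on day 5. Mean ± SD; ANOVA with Tukey.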

[9] = tested on: DSS-induced colitis; assay: H&E staining of colon tissues, DSS-induced colitis; type: in vivo, mice
[10] = tested on: phosphorylation of STAT3; assay: Western blot of colon tissues: STAT3 and phosphorylated STAT3; type: in vivo, mice; conditions: DSS-induced colitis, oral MMT3-72
Procedure, shortened: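 Colon tissue came from the DSS colitis study. It was rinsed in cold PBS, homogenized in RIPA buffer, sonicated and centrifuged; protein was measured by BCA. 200 μg total protein per group underwent SDS electrophoresis and transfer to PVDF. Blots were probed overnight at 4 °C with antibodies to JAK2, STAT3, phospho-STAT3 (Tyr705) and GAPDH, then HRP secondary for 1 h at room temperature, and imaged.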

[11] = single oral dose of radiolabeled fedratinib ref 21; cited from earlier work
[12] = 10 mg/kg orally every other day

Row | SMILES | where detected (plasma, colon tissues, feces), in words [1] | IC50 ([2]; Enzyme IC50 JAK1, 0.1 mM ATP) [nM] | IC50 ([3]; Enzyme IC50 JAK2, 0.1 mM ATP) [nM] | IC50 [4] [nM] | IC50 ([5]; Enzyme IC50 TYK2, 0.1 mM ATP) [nM] | improvement of DAI score or disease severity [8] | improvement of DAI score vs DSS-induced colitis ([8]; 5 mg/kg orally every other day) | recovery of colon length from DSS-induced colitis ([8]; 10 mg/kg) | improvement of DAI score vs DSS-induced colitis [8, 12] | mice that developed severe colitis ([8]; 10 mg/kg) | epithelial loss and infiltration of immune cells (H&E) ([9]; 5 mg/kg) | epithelial loss and infiltration of immune cells (H&E) ([9]; 10 mg/kg) | also measured
1 | Cc1cnc(Nc2ccc(OCCOc3ccc(/N=N/c4ccc(C(=O)NCCC(=O)O)cc4)cc3C(=O)O)cc2)nc1Nc1cccc(S(=O)(=O)NC(C)(C)C)c1 [MMT3-72, (E)-2-(2-(4-((4-((3-(N-(tertbutyl)sulfamoyl)phenyl)amino)-5-methylpyrimidin-2-yl)amino)phenoxy)ethoxy)-5-((4-((2-carboxyethyl)carbamoyl)phenyl)diazenyl)benzoic acid] | only detected in the feces | 368 | 630 | 5240 | 4700 | did not improve DAI score or disease severity | 5 fold | recovered the colon length | 10 fold | no mice | reduced epithelial loss and decreased infiltration of immune cells | reduced epithelial loss and decreased infiltration of immune cells | stability in heat-deactivated colon contents ([6]; boiled colon contents, aqueous environment): most MMT3-72 remained intact; MMT3-72 metabolized ([6]; fresh colon contents, within 48 h of incubation): more than 90%; detection in colon/GI tissue or systemic circulation/plasma ([7]; mice, 10 mg/kg MMT3-72 orally): not detected; mice that developed moderate colitis ([8]; 5 mg/kg): 10%; mice that developed severe colitis ([8]; 5 mg/kg): no mice; mice that developed moderate colitis ([8]; 10 mg/kg): no mice; phosphorylation of STAT3 in colon tissue [10]: effectively inhibit the phosphorylation of STAT3; also recorded: inhibited the phosphorylation of STAT3
2 | Cc1cnc(Nc2ccc(OCCO)cc2)nc1Nc1cccc(S(=O)(=O)NC(C)(C)C)c1 [MMT3-72-M2, N-(tert-butyl)-3-((2-((4-(2-hydroxyethoxy)phenyl)amino)-5methylpyrimidin-4-yl)amino)benzenesulfonamide] | only detected in the colon tissues and the feces with limited detection in the plasma | 10.8 | 26.3 | 329 | 91.6 | – | – | – | – | – | – | – | IC50 ([2]; IC50 JAK1 expressed in ng/ml, converted from nM): ~10.6 nM; IC50 ([3]; IC50 JAK2 expressed in ng/ml, converted from nM): ~25.7 nM; IC50 ([5]; IC50 TYK2 expressed in ng/ml, converted from nM): ~89.3 nM; formation of MMT3-72-M2 from MMT3-72 ([6]; fresh colon contents): readily converted from MMT3-72; concentration at 12 h ([7]; female, C57BL/6, mouse, colon tissue, po, 10 mg/kg): 131 ng/g and ~285 nM; duration of effective concentrations in colon tissue ([7]; mice, 10 mg/kg MMT3-72 orally): 12 h; Cmax in plasma ([7]; mice, 10 mg/kg MMT3-72 orally, 10 mg/kg): < 8 ng/mL; time after which undetectable in plasma ([7]; mice, 10 mg/kg MMT3-72 orally, limit of detection 2 ng/ml): 4 h
3 | Cc1cnc(Nc2ccc(OCCN3CCCC3)cc2)nc1Nc1cccc(S(=O)(=O)NC(C)(C)C)c1 [fedratinib] | – | – | – | – | – | – | – | – | – | – | – | – | excreted in feces unchanged [11]: 23%; fedratinib-derived radioactivity excreted in feces [11]: ~77%
4 | C[C@@H]1CCN(C(=O)CC#N)C[C@@H]1N(C)c1ncnc2[nH]ccc12 [tofacitinib, reference compound] | – | – | – | – | – | did not improve DAI score or disease severity | did not show any improvement in DAI score | recovered the colon length | showed improvement in DAI score | 10% | did not show improvement in epithelial cell loss and infiltration of immune cells | moderate improvement | –
